# Results of several laboratories.
# Lines come from different studies, so protocols differ.
# Read-out: cell growth or viability
Compound,cell line,assay,conditions,IC50
CC(C)c1cc(C(=O)N2Cc3ccccc3C2)c(O)c2c1C(=O)C(C)(C)C2,UMUC3,ATP luminescence,72 h,51.9 µM
COc1cc2nccc(Oc3ccc(NC(=O)C4(C(=O)Nc5ccc(F)cc5)CC4)cc3)c2cc1OC,RD,,72 h,1.21 µM
Cn1nnc2c(Cl)ncn2c1=O,U-118-MG,resazurin,7 days,60 µM
O=C(Nc1ccc(Cl)cc1)c1ccc([N+](=O)[O-])o1,NCI-H1650,resazurin,96 h,0.38 µM
CC(=O)OC[C@H]1O[C@@H]([S-])[C@H](OC(C)=O)[C@@H](OC(C)=O)[C@@H]1OC(C)=O.CCP(CC)CC.[Au+],IMR-90,resazurin,,6.77 µM
CC1Cc2c(O)c(C(=O)N3Cc4ccccc4C3)cc(C(C)C)c2C1=O (stereo not drawn),UMUC3,ATP luminescence,72 h,70.4 µM
O=c1cc(-c2ccc(O)c(O)c2)oc2cc(O)cc(O)c12,RD,WST-1,48 h,16 µM
CC(C)Cc1ccc(-c2nn(-c3ccc(S(C)(=O)=O)cc3)cc2/C=N/N=c2\[nH]c(-c3ccc(Br)cc3)cs2)cc1,F180,MTT,48 h,73.7 µM
CN1C(=O)c2cc(C(N)=O)nc3c(N)c(Cl)c(N)c1c23,HCC44,,,15.3 µM
CCN(CC)CCNC(=O)c1c(C)[nH]c(/C=C2\C(=O)Nc3ccc(F)cc32)c1C,Swiss-3T3,,72 h,4.43 µM
COc1ccc(CCNC(=O)C(=O)Nc2ccc(Cl)cc2)cc1,NCI-H2122,,,< 0.1 µM
O=c1c(O)c(-c2ccc(O)cc2)oc2cc(O)cc(O)c12,RD,WST-1,48 h,54.1 µM
Cc1cc(-c2nc(C(=O)Nc3cc4oc(N5CCOCC5)nc4nc3N3CC[C@@H](O)C3)co2)ccn1,SU-DHL-4,,5 days,> 10 µM
COc1cccc2c1C(=O)c1c(O)c3c(c(O)c1C2=O)C[C@@](O)(C(=O)CO)C[C@@H]3O[C@H]1C[C@H](N)[C@H](O)[C@H](C)O1,Caco-2,MTT,48 h,17.8 µM
COc1cc([C@@H]2c3cc4c(cc3[C@@H](O[C@@H]3O[C@@H]5CO[C@@H](C)O[C@H]5[C@H](O)[C@H]3O)[C@H]3COC(=O)[C@H]23)OCO4)cc(OC)c1O,Caco-2,MTS,72 h,14 µM
Cn1nnc2c(C(N)=O)ncn2c1=O,U-118-MG,resazurin,7 days,322 µM
CC(C)c1cc(C(=O)N2Cc3ccccc3C2)c(O)c2c1C(=NO)CC2,UMUC3,ATP luminescence,72 h,51.6 µM
COc1cc(/C=C/C(=O)/C=C/c2cn(-c3ccccc3)nc2-c2ccccc2)ccc1O,LLC-PK1,MTT,72 h,15.8 µM
CS(=O)(=O)c1ccc(-n2cc(/C=N/N=c3\[nH]c(-c4ccc([N+](=O)[O-])cc4)cs3)c(-c3ccc([N+](=O)[O-])cc3)n2)cc1,F180,MTT,48 h,70.6 µM
C=C1Cc2c(O)c(C(=O)N3Cc4ccccc4C3)cc(C(C)C)c2C1=O,UMUC3,ATP luminescence,72 h,> 100 µM
C[C@@H](Oc1cc(-c2cnn(C3CCNCC3)c2)cnc1N)c1c(Cl)ccc(F)c1Cl,RD,,72 h,0.49 µM
CC(C)c1cc(C(=O)N2Cc3ccccc3C2)c(O)c2c1C(=O)C=C2,UMUC3,ATP luminescence,72 h,1.18 µM
COc1ccc(/C=C/C(=O)/C=C/c2cn(-c3ccccc3)nc2-c2ccccc2)cc1O,LLC-PK1,MTT,72 h,8.39 µM
Cc1nc(Nc2ncc(C(=O)Nc3c(C)cccc3Cl)s2)cc(N2CCN(CCO)CC2)n1,F180,MTT,48 h,32.2 µM
O=c1c(O)c(-c2ccc(O)c(O)c2)oc2cc(O)cc(O)c12,RD,WST-1,48 h,29.8 µM
COc1cc(Nc2nccc(-c3cnn4nc(OC)ccc34)n2)cc(C(F)(F)F)c1,NCI-H1581,ATP luminescence,,0.41 µM
O=C(O)CCCc1ccccc1,LoVo,MTT,72 h,> 50 µM
CC(C)C[C@H](NC(=O)[C@H](Cc1ccccc1)NC(=O)c1cnccn1)B(O)O,U-118-MG,ATP luminescence,,0.0075 µM
CC(C)c1cc(C(=O)N2Cc3ccccc3C2)c(O)c2[nH]nnc12,UMUC3,ATP luminescence,72 h,> 100 µM
COc1ccc(/C=C/C(=O)/C=C/c2c(C)nn(-c3ccccc3)c2Cl)cc1O,LLC-PK1,MTT,72 h,16.1 µM
Cn1nnc2c(-c3ccccc3)ncn2c1=O,U-118-MG,resazurin,7 days,3 µM
CC(C)Cc1ccc(-c2nn(-c3ccc(S(C)(=O)=O)cc3)cc2/C=N\N=C2/NC(=O)CS2)cc1,F180,MTT,48 h,44.6 µM
CNC(=O)c1cccc2cc(Oc3ccnc4cc(OCC5(N)CC5)c(OC)cc34)ccc12,Swiss-3T3,SRB,,0.064 µM
